The record followed here is ChEMBL document CHEMBL4373696, “Probing the Existence of a Metastable Binding Site at the β2-Adrenergic Receptor with Homobivalent Bitopic Ligands” (J Med Chem, 2019).

One may read the IC50 as the concentration at which inhibition is half-maximal.

The target in assay [1] is T1, Beta-1 adrenergic receptor (Homo sapiens, UniProt P08588). As to the kind of experiment: Displacement of [3H]DHA from beta1 adrenergic receptor (unknown origin) stably expressed in HEK293 cell membranes measured after 90 mins by scintillation counting analysis. In general terms: In a radioligand displacement assay an active substance lowers the binding of a labelled ligand.

The target in assay [2] is T1, Beta-1 adrenergic receptor. As to the kind of experiment: Antagonist activity at beta1 adrenergic receptor (unknown origin) stably expressed in HEK293 cell membranes assessed as inhibition of isoproterenol-induced cAMP production preincubated for 15 mins followed by isoproterenol addition and measured after 30 mins by TR-FRET assay. It counts as cell-based. The procedure, abridged: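 Membranes from HEK293 cells stably overexpressing β1AR; ligand's blockade of isoproterenol-stimulated cAMP production measured; pIC50 as mean ± SEM from 3-8 independent experiments run in duplicate.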

The target of assay [3] is T2, Beta-2 adrenergic receptor (Homo sapiens, UniProt P07550). As to the kind of experiment: Antagonist activity at beta2 adrenergic receptor (unknown origin) stably expressed in HEK293 cell membranes assessed as inhibition of isoproterenol-induced cAMP production preincubated for 15 mins followed by isoproterenol addition and measured after 30 mins by TR-FRET assay. In kind it is functional, cell-based.

Assay [4] is filed under the species Homo sapiens. As to the kind of experiment: Selectivity ratio of Ki for displacement of [3H]DHA from beta1 adrenergic receptor (unknown origin) stably expressed in HEK293 cell membranes to displacement of [3H]DHA from beta2 adrenergic receptor (unknown origin) stably expressed in HEK293 cell membranes.
Assay [5] concerns the target T2, Beta-2 adrenergic receptor. Briefly: Antagonist activity at beta2 adrenergic receptor (unknown origin) expressed in HEK293 cell assessed as inhibition of isoproterenol-induced cAMP production preincubated for 15 mins followed by isoproterenol addition and measured after 15 mins. In kind it is functional, cell-based. (In general: Cyclic AMP is a second messenger, typically raised through Gs and lowered through Gi signalling.)

For assay [6], the species on record is Homo sapiens. As to the kind of experiment: Selectivity ratio of IC50 for antagonist activity at beta1 adrenergic receptor (unknown origin) stably expressed in HEK293 cell membranes to IC50 for antagonist activity at beta2 adrenergic receptor (unknown origin) stably expressed in HEK293 cell membranes. It counts as cell-based.
The target in assay [7] is T2, Beta-2 adrenergic receptor. Briefly: Displacement of [3H]DHA from beta2 adrenergic receptor (unknown origin) stably expressed in HEK293 cell membranes measured after 90 mins by scintillation counting analysis.

T2 sequence (P07550 whole entry): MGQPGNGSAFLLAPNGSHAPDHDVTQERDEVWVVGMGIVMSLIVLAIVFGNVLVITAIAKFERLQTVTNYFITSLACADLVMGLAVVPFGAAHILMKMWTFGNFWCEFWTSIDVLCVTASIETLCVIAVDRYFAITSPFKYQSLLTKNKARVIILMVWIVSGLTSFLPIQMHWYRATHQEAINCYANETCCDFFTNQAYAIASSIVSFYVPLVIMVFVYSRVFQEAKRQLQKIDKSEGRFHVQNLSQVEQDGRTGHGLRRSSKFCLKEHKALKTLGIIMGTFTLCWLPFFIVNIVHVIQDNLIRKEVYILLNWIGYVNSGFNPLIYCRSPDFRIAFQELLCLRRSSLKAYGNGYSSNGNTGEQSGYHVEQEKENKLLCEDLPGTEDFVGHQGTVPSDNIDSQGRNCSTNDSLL
T1 sequence (P08588 whole entry): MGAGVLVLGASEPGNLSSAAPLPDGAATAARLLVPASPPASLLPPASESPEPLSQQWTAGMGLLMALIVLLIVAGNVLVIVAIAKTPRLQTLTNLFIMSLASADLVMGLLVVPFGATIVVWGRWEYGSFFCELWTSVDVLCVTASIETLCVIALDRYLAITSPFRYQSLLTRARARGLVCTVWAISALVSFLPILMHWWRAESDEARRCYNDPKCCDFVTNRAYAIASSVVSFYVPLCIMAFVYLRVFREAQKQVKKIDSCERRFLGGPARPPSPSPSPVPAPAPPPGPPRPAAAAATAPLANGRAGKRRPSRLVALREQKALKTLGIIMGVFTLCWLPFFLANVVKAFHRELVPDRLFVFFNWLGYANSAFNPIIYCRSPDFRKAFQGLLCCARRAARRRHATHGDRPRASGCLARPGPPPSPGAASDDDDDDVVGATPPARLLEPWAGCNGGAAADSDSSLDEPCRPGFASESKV

As to `CC(C)NC[C@H](O)COc1ccccc1CCCCCCCCCCCCc1ccccc1OC[C@@H](O)CNC(C)C`, the values for the Ki in assay [1] and in assay [7] (read-out: pKi (converted)) were 1.26 nM and 1.15 nM, respectively. In addition, the IC50 is 13.8 nM in assay [2], 6.92 nM in assay [3] and 25.7 nM in assay [5]. The Ratio Ki in assay [4] is 1.1. For the same compound, the Ratio IC50 in assay [6] was 2.
`CC(C)NC[C@H](O)COc1ccccc1-n1cc(CNCc2cn(-c3ccccc3OC[C@@H](O)CNC(C)C)nn2)nn1`: the Ki in assay [1] was 479 nM; in assay [7] (read-out: pKi (converted)), 38.9 nM. The IC50 was 3630 nM in assay [2], 170 nM in assay [3] and 12 nM in assay [5]. The Ratio Ki in assay [4] was found to be 12.3. Besides, the Ratio IC50 in assay [6] worked out at 21.4.
Turning to `CC(C)NC[C@H](O)COc1ccccc1OCCOCCOCCOc1ccccc1OC[C@@H](O)CNC(C)C`, the IC50 in assay [2] was 97.7 nM; in assay [3] it was 74.1 nM. Besides, in assay [6], the Ratio IC50 was found to be 1.3.
With `CC(C)NC[C@H](O)COc1ccccc1CCNC(=O)NCCc1ccccc1OC[C@@H](O)CNC(C)C`, the Ki was 19.5 nM in assay [1] and 3.47 nM in assay [7] (read-out: pKi (converted)). Moreover, the IC50 in assay [2] was 126 nM; in assay [3] it was 16.2 nM; in assay [5], 2.19 nM. The Ratio Ki in assay [4] amounted to 5.62. For the same compound, the Ratio IC50 in assay [6] came to 7.7.
Consider `CC(C)NC[C@H](O)COc1ccccc1CCn1cc(CNCc2cn(CCc3ccccc3OC[C@@H](O)CNC(C)C)nn2)nn1`, for which the Ki is 2.88 nM in assay [1] and 0.891 nM in assay [7] (read-out: pKi (converted)). Moreover, the IC50 is 19.5 nM in assay [2], 4.68 nM in assay [3] and 2.04 nM in assay [5]. In addition, in assay [4], the Ratio Ki came to 3.24. For the same compound, in assay [6], the Ratio IC50 was 4.2.
Regarding `CC(C)NC[C@H](O)COc1ccccc1CCCCCCCCc1ccccc1OC[C@@H](O)CNC(C)C`, the Ki in assay [1] was 4.17 nM; in assay [7] (read-out: pKi (converted)) it was 0.794 nM. Further, the IC50 is 20 nM in assay [2], 2.34 nM in assay [3] and 5.25 nM in assay [5]. Moreover, in assay [4], the Ratio Ki amounted to 5.25. In addition, the Ratio IC50 in assay [6] turned out to be 8.6.
As for `CC(C)NC[C@H](O)COc1ccccc1CCCC(=O)NCCNC(=O)CCCc1ccccc1OC[C@@H](O)CNC(C)C`, the Ki in assay [1] is 8.91 nM; in assay [7], 1.29 nM; in assay [7] (read-out: pKi (converted)), 0.759 nM. For the same compound, the 50% inhibitory concentration (IC50) in assay [2] was 26.3 nM; in assay [3], 6.61 nM; in assay [5], 1.55 nM. In addition, the Ratio Ki in assay [4] stood at 11.8. Besides, the Ratio IC50 in assay [6] was found to be 4.
In the case of `CC(C)NC[C@H](O)COc1ccccc1CCCC(=O)NCCCCNC(=O)CCCc1ccccc1OC[C@@H](O)CNC(C)C`, the IC50 in assay [2] was 182 nM; in assay [3] it was 11.2 nM. Further, the Ratio IC50 in assay [6] is 16.2.
Consider `CC(C)NC[C@H](O)COc1ccccc1CCCCCCCCCCc1ccccc1OC[C@@H](O)CNC(C)C`, for which the Ki in assay [1] was 1.82 nM; in assay [7] (read-out: pKi (converted)) it was 1.51 nM. Moreover, the IC50 is 11.2 nM in assay [2], 3.8 nM in assay [3] and 13.8 nM in assay [5]. In addition, in assay [4], the Ratio Ki amounted to 1.2. The Ratio IC50 in assay [6] stood at 2.9.
Regarding `CC(C)NC[C@H](O)COc1ccccc1CCCn1cc(CNCc2cn(CCCc3ccccc3OC[C@@H](O)CNC(C)C)nn2)nn1`, the Ki was 1.1 nM in assay [1] and 0.437 nM in assay [7] (read-out: pKi (converted)). The concentration for half-maximal inhibition (IC50) in assay [2] was 4.68 nM; in assay [3] it was 2.88 nM; in assay [5], 1.2 nM. For the same compound, in assay [4], the Ratio Ki is 2.51. In addition, the Ratio IC50 in assay [6] was 1.6.
Consider `CC(C)NC[C@H](O)COc1ccccc1CCC(=O)NCCCNC(=O)CCc1ccccc1OC[C@@H](O)CNC(C)C`, for which the half-maximal inhibitory concentration (IC50) in assay [2] is 1780 nM; in assay [3], 8.32 nM. Further, the Ratio IC50 in assay [6] worked out at 214.
For `CC(C)NC[C@H](O)COc1ccccc1CCCNC(=O)NCCCc1ccccc1OC[C@@H](O)CNC(C)C`, the Ki in assay [1] was 44.7 nM; in assay [7] it was 1.91 nM; in assay [7] (read-out: pKi (converted)) it was 1.17 nM. Moreover, the half-inhibitory concentration (IC50) was 372 nM in assay [2], 7.59 nM in assay [3] and 1.58 nM in assay [5]. Moreover, the Ratio Ki in assay [4] came to 38. Also, in assay [6], the Ratio IC50 was 49.2.
With `COc1ccccc1CCCC(=O)NCCNC(=O)CCCc1ccccc1OC[C@@H](O)CNC(C)C`, in assay [3], the half-inhibitory concentration (IC50) was 3.89 nM.
Regarding `CC(C)NC[C@H](O)COc1ccccc1CCCCNC(=O)NCCCCc1ccccc1OC[C@@H](O)CNC(C)C`, the Ki in assay [1] is 3.98 nM; in assay [7] (read-out: pKi (converted)) it was 0.38 nM. For the same compound, the results for the IC50 in assay [2], in assay [3] and in assay [5] were 14.5 nM, 1.58 nM and 1.78 nM, respectively. Besides, the Ratio Ki in assay [4] came to 10.5. Besides, in assay [6], the Ratio IC50 is 9.2.
Take `CC(C)NC[C@H](O)COc1ccccc1OCCOCCOc1ccccc1OC[C@@H](O)CNC(C)C`: the results for the IC50 in assay [2] and in assay [3] were 234 nM and 46.8 nM, respectively. In assay [6], the Ratio IC50 amounted to 5.
As to `CC(C)NC[C@H](O)COc1ccccc1Cn1cc(CNCc2cn(Cc3ccccc3OC[C@@H](O)CNC(C)C)nn2)nn1`, the Ki is 83.2 nM in assay [1] and 15.5 nM in assay [7] (read-out: pKi (converted)). Also, the IC50 in assay [2] is 490 nM; in assay [3] it was 64.6 nM; in assay [5], 6.31 nM. Besides, in assay [4], the Ratio Ki was found to be 5.37. Further, in assay [6], the Ratio IC50 stood at 7.6.
As for `CC(C)NC[C@@H](O)COc1ccccc1CCCC(=O)NCCNC(=O)CCCc1ccccc1OC[C@H](O)CNC(C)C`, the IC50 in assay [2] was 4470 nM; in assay [3], 214 nM. In addition, the Ratio IC50 in assay [6] was 20.9.
Regarding `CC(C)NC[C@H](O)COc1ccccc1CCCCCCc1ccccc1OC[C@@H](O)CNC(C)C`, the values for the Ki in assay [1] and in assay [7] (read-out: pKi (converted)) were 6.46 nM and 0.955 nM, respectively. The results for the 50% inhibitory concentration (IC50) in assay [2], in assay [3] and in assay [5] were 27.5 nM, 3.8 nM and 3.24 nM, respectively. Besides, the Ratio Ki in assay [4] is 6.76. Also, the Ratio IC50 in assay [6] was 7.2.
For the compound `CC(C)NC[C@H](O)COc1ccccc1CCCC(=O)NCCCNC(=O)CCCc1ccccc1OC[C@@H](O)CNC(C)C`, the half-maximal inhibitory concentration (IC50) is 28.2 nM in assay [2] and 6.46 nM in assay [3]. Further, the Ratio IC50 in assay [6] is 4.3.
For the compound `CC(C)NC[C@H](O)COc1ccccc1CCCC(=O)NCCNC(=O)CCCc1ccccc1`, the IC50 in assay [3] was 5.89 nM.
For the compound `CCCC(=O)NCCNC(=O)CCCc1ccccc1OC[C@@H](O)CNC(C)C`, the IC50 in assay [3] was 64.6 nM.
Consider `CC(C)NC[C@H](O)COc1ccccc1CCCCCNC(=O)NCCCCCc1ccccc1OC[C@@H](O)CNC(C)C`, for which the half-maximal inhibitory concentration (IC50) in assay [2] is 5.62 nM; in assay [3] it was 1.74 nM. Further, the Ratio IC50 in assay [6] was determined as 3.2.
Consider `CC(C)NC[C@H](O)COc1ccccc1CCC(=O)NCCNC(=O)CCc1ccccc1OC[C@@H](O)CNC(C)C`, for which the Ki in assay [1] is 269 nM; in assay [7] (read-out: pKi (converted)), 11.7 nM. Besides, the IC50 in assay [2] is 2040 nM; in assay [3], 75.9 nM; in assay [5], 3.31 nM. The Ratio Ki in assay [4] amounted to 22.9. Also, the Ratio IC50 in assay [6] stood at 26.5.
With `CCCNC(=O)NCCCc1ccccc1OC[C@@H](O)CNC(C)C`, the IC50 in assay [3] was 85.1 nM.
`CC(C)NC[C@H](O)COc1ccccc1CCCNC(=O)NCCCc1ccccc1`: in assay [3], the IC50 was 14.1 nM.
Take `CC(C)NC[C@H](O)COc1ccccc1CC(=O)NCCNC(=O)Cc1ccccc1OC[C@@H](O)CNC(C)C`: the results for the Ki in assay [1] and in assay [7] (read-out: pKi (converted)) were 2570 nM and 468 nM, respectively. In addition, the IC50 in assay [2] was 11000 nM; in assay [3] it was 2630 nM; in assay [5], 214 nM. Besides, in assay [4], the Ratio Ki came out at 5.5. Further, the Ratio IC50 in assay [6] amounted to 4.1.
Regarding `COc1ccccc1CCCNC(=O)NCCCc1ccccc1OC[C@@H](O)CNC(C)C`, the IC50 in assay [3] was 13.8 nM.
